# D1 mod: D1 dopamine receptor (human) allosteric modulation. HEK293 D1, CRE-luciferase, dopamine EC30 potentiation; actives deviate in either direction. hit rate 5.9% among 58,000. AID 641. B-score at 10 µM. P21728;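 active = luminescence count or its row- and column-corrected plate score outside the 99.7% band of the plate's sample wells, on either side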
# Target sequence (P21728 whole entry, looked up): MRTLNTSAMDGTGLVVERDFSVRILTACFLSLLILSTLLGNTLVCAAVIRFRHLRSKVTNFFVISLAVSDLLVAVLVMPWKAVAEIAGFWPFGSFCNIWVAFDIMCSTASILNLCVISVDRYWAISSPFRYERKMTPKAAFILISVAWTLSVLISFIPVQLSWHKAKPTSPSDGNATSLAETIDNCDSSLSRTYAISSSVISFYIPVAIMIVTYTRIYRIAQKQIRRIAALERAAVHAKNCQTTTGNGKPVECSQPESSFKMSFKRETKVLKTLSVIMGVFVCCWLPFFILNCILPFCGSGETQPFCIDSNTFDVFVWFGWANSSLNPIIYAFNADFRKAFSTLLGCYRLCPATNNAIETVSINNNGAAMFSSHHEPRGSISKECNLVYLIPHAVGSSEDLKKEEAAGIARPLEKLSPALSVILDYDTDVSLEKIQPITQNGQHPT
# M1 antagonist: blocks the rat M1 muscarinic receptor response to acetylcholine | B-score at 10 µM | CHO-M1 cells, Fluo-4 calcium, ACh EC80 antagonist mode; hits give low values | hit rate 3.4% among 64,000;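 active = calcium fluorescence response, raw or row-and-column corrected B-score, differing from the plate sample mean either way at a set confidence level, mostly lower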
# M1 ag: activates the M1 muscarinic receptor. CHO-M1 cells, Fluo-4 calcium fluorescence, agonist mode; hits give high values. B-score at 10 µM. hit rate 3% among 64,000;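 active = fluorescence rise, raw or as B-score row- and column-corrected plate score, outside the 99.7% band of its plate's samples, either direction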
# S1P3 ag: agonists of human S1P3 receptor | Q99500 | S1P3 NFAT-BLA reporter cells, agonism, FRET ratio; relative to 1 µM S1P, basal subtracted | activation, % at 4.5 µM | hit rate 0.1% among 60,000 | AID 373;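 active = activation above the screen-wide mean plus 3 SD, cut at about 4.5% in these data, passing the limit was not always enough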
#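 Assay system: stable CHO line with human S1P3, Gα16, NFAT-BLA reporter; Detection: FRET β-lactamase substrate fluorescence, excitation 405 nm, 460/535 nm emission ratio, background-subtracted; Read-out: percent activation versus median 1 µM S1P response, basal-subtracted, per plate; Incubation: cells plated overnight, compound 4 h 37 °C, substrate 2 h RT.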
# S1P1 ag pot: activates or potentiates agonism at human S1P1 receptor; S1P1 CRE-bla cells, forskolin, beta-lactamase FRET, potentiator mode; S1P1 agonist co-added at EC20, 2 nM; 100% = saturating reference agonist, 0% = basal; activation, % at 9.5 µM; hit rate 0.57% among 56,000; P21453;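 active = activation above a cutoff set at the mean activation of all tested compounds plus 3 SD, cut at about 54% in these data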;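 note: forskolin at 4 µM as EC80 and the EC20 agonist is SEW2871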
# D1 mod confirm: D1 receptor (human) allosteric modulation, confirmed; luminescence at 10 µM; HEK293 D1 CRE-luciferase, dopamine EC30 potentiation; hits give high values; hit rate 88% among 2,200; shares compounds with D1 mod;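 active = luminescence in either of two replicates above the same-plate mean plus 3 SD of the low-dose dopamine control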
# D1 no dopamine: D1 (human) signaling in absence of dopamine; shares compounds with D1 mod; HEK293 D1 CRE-luciferase, luminescence, no dopamine; hits give high values; luminescence at 10 µM; hit rate 0.8% among 1,900; AID 646; in the data active = luminescence above about 3900
# Isoprot counter: alters isoproterenol CRE-luciferase response in HEK293 cells; luminescence at 10 µM; shares compounds with D1 mod; hit rate 63% among 2,200; HEK293 D1 CRE-luciferase, isoproterenol EC30 counter-screen; hits give high values;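 active = luminescence in either replicate above plate mean of wells with a partly effective reference agonist dose plus 3 SD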;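 note: isoproterenol raises cAMP through native beta-adrenoceptor Gs so signal bypasses D1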
# Numbers stand for hits; 0 = inactive; - = not tested or not shown. Only some compounds are listed: those with a hit (about 11% of all), similar ones and a draw of the others.
SMILES,D1 mod,M1 antagonist,M1 ag,S1P3 ag,S1P1 ag pot,D1 mod confirm,D1 no dopamine,Isoprot counter
COc1ccc(NC(=O)c2ccc(NS(=O)(=O)c3c(C)noc3C)cc2)cc1OC,8.85,0,0,0,0,5712,0,0
CCOC(=O)C1CCCN(CC(=O)NC2CC2)C1 (centres undefined),0,0,0,0,0,-,-,-
COc1cc(C2N(c3ccc(Cl)cc3)C(=O)C3CCCN32)cc(OC)c1OC (centres undefined),0,0,0,0,0,-,-,-
CCOc1ccc2[nH]cc(C(=O)N3CCN(CC)CC3)c(=O)c2c1,0,0,0,0,0,-,-,-
CCOC(=O)c1c(N)n[nH]c1-c1ccc(OC)cc1,9,0,0,0,0,16256,-,3172
CCOC(=O)CSC1=C(C#N)C(c2ccc(C)o2)CC(=O)N1 (centres undefined),5.4,0,0,0,0,9204,0,0
CC(C)C(CO)NC(=O)CC(=O)NC(CO)C(C)C (centres undefined),0,0,0,0,0,-,-,-
CCCCCn1c(Sc2ncccn2)nc2c1c(=O)[nH]c(=O)n2C,19.5,0,0,0,0,25988,0,4764
O=C(CSc1nc(-c2ccccc2)cs1)NC(=O)NCc1ccco1,0,0,0,0,0,-,-,-
COC(=O)CN1CCN(C(c2ccccc2)c2ccccc2)CC1,0,0,0,0,0,-,-,-
Cc1cc(C)n(CC(=O)n2c3c(c4ccccc42)CCCC3)n1,5.7,0,0,0,0,11600,0,0
CCc1nnc(NC(=O)CSc2ncc(-c3ccccc3)n2CC)s1,3.5,0,0,0,0,8216,0,0
Brc1cnc(N2CCCC2)nc1N1CCOCC1,5.98,0,0,0,0,18712,0,4252
Cn1c(C(=O)O)c(CC(=O)NCc2cccnc2)c2ccccc21,0,0,0,0,0,-,-,-
O=C(c1ccc(Br)o1)N1CCN=C1SCc1cccnc1,0,0,0,0,0,-,-,-
COc1cccc(-c2nnn(CCC(=O)O)n2)c1,0,0,0,0,0,-,-,-
COc1ccc(C2=Nn3c(nnc3-c3ccc(OC)cc3)SC2)cc1,8.12,0,0,0,0,16788,0,14528
COC(=O)c1oc2ccc(Br)cc2c1NC(=O)CCN1CCOCC1,0,0,0,0,0,-,-,-
O=C(Nc1nncs1)C1c2ccccc2Oc2ccccc21,0,0,0,-,-,-,-,-
O=C(COC(=O)C1CCC1)NCc1ccccc1Cl,0,0,0,0,0,-,-,-
c1ccc2[nH]c(CN3CCN(c4ncnc5c4oc4ccccc45)CC3)nc2c1,9.59,0,0,0,0,14816,-,4708
Cc1cc2n(n1)C(c1ccc3c(c1)OCO3)Nc1c(C)cccc1-2 (centres undefined),12,0,0,0,0,13912,0,3788
Cc1cc2nn(-c3ccccc3)nc2cc1NC(=O)c1cccs1,0,0,0,0,0,-,-,-
O=C(Nc1nc(-c2ccccn2)cs1)C1CC1,0,0,0,0,0,-,-,-
COC(=O)c1c(-c2ccccc2)csc1NC(=O)c1ccco1,4.9,0,0,0,0,6288,0,0
SMILES,D1 mod,M1 antagonist,M1 ag,S1P3 ag,S1P1 ag pot,D1 mod confirm,D1 no dopamine,Isoprot counter
Cc1cc2n(n1)C(c1ccco1)Nc1ccccc1-2 (centres undefined),-,0,0,0,0,-,-,-
CCCn1nc(NC(=O)c2ccncc2)c2cc3ccccc3nc21,8.4,0,0,0,0,12660,-,2876
CN1CCN(C(=O)c2ccccc2-c2ccccc2C(=O)O)CC1,0,0,0,0,0,-,-,-
COc1ccc(-c2csc3nc(C)n(-n4cccc4)c(=O)c23)cc1OC,4.9,0,0,0,0,6784,0,0
CCOC(=O)c1sc(NC(=O)COC(=O)Cn2cnc3ccccc32)c(C(=O)OCC)c1C,4.97,0,0,0,0,9720,0,0
CCn1c2ccccc2c2nc3ccccc3nc21,5.61,0,0,0,0,15700,-,0
Cc1ccccc1NC(=O)CCN1CCCCCC1,0,0,0,0,-,-,-,-
C/C(N)=C(/C#N)C(=O)CSc1nnc(SCc2ccc(Cl)cc2)s1,6.7,0,0,0,60.0,6760,0,0
COc1ccccc1CNC(=O)c1ccc(NS(=O)(=O)c2c(C)noc2C)cc1,4.24,0,0,0,0,6660,0,0
CC1(C)NC(=O)N(CC(O)COc2ccccc2C(=O)N2CCCCC2)C1=O (centres undefined),0,0,0,0,0,-,-,-
OCCCc1nc2n(n1)C(c1ccccc1)C=C(c1ccc(F)cc1)N2 (centres undefined),0,0,0,0,0,-,-,-
COc1ccc(OC)c(NC(=O)CC(NCCC2=CCCCC2)C(=O)O)c1 (centres undefined),0,0,0,0,0,-,-,-
COC(=O)CSc1nc2sc3c(c2c(=O)n1-c1ccccc1)CCN(C)C3,17,0,0,0,0,10640,0,3944
COc1ncnc2c1N[C@@](C)(O)c1c(F)c(F)c(F)c(F)c1S2,5.72,0,0,0,0,8300,0,0
CSc1ncccc1C(=O)OCn1nnc2ccccc2c1=O,3.3,0,0,0,0,9044,0,3480
Cn1c2c(c3ccccc31)CC/C2=N\O,4.7,0,0,0,0,8132,0,0
Cc1cccc(-c2nnc3n2N=C(c2ccccc2Br)CS3)c1,8.15,0,0,0,0,17404,0,6836
CSC1=NCCN1C(=O)Cc1cccs1,9.8,0,0,0,0,7652,0,0
CCSc1ncc(Cl)c(C(=O)Nc2ccc(S(=O)(=O)Nc3onc(C)c3C)cc2)n1,5.6,0,0,0,-,11540,0,0
O=C(CSc1nnc2scc(-c3ccccc3)n12)NCc1ccc2c(c1)OCO2,7.13,-,-,0,0,15400,0,4680
CN1CCc2c(sc3c2c(=O)n(-c2ccccc2)c2nncn32)C1,0,0,0,0,0,-,-,-
Cc1cc(=O)oc(C)c1C(=O)NCCCN1CCN(c2ccccc2F)CC1,0,0,0,-,-,-,-,-
CCc1ccc(C2=Nn3c(nnc3-c3cccs3)SC2)cc1,8.81,0,0,0,0,6272,0,0
Cc1ccc(-c2nc3ncccc3o2)cc1NC(=O)c1cc2ccccc2o1,0,0,0,0,0,-,-,-
c1coc(-c2nnc(SCc3nc4ccccc4[nH]3)o2)c1,0,0,0,0,0,-,-,-
O=C(CSc1nc2ccccc2s1)NC(=O)NCc1ccco1,5.9,0,0,0,0,8872,0,0
Nc1nnc(CCC2CCCCC2)s1,-,0,0,0,0,-,-,-
CCOC(=O)c1c(/N=C/N(C)C)sc(C(=O)OC)c1C,3.7,0,0,-,-,8988,-,2516
C=CCn1c(SCCCC)nc(O)cc1=O,3.6,0,0,0,0,0,0,0

# From PubChem
